The results in this text go back to ChEMBL document CHEMBL3861961, “Effects of Functional Groups and Sugar Composition of Quercetin Derivatives on Their Radical Scavenging Properties” (J Nat Prod, 2016).

The source made the active and inactive calls. No cut-off for these calls is given here. Some results are limits rather than exact numbers.

Test [1] can be described thus: Antioxidant activity assessed as DPPH free radical scavenging activity at 5 uM after 15 to 60 mins in presence of CuSO4.5H2O. In kind it is functional. In outline:
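Samples (0.2 mM in MeOH) mixed 1:1 by volume with CuSO4·5H2O (0.4 mM in MeOH), held 1.5 h at room temperature. DPPH step: 74 μM DPPH final in H2O/MeOH (5/3), sample 5 μM final. Mixture left standing, then absorbance read at 545 nm after 15, 30 and 60 min. Wells without compound were negative controls. At least triplicate.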

Test [2] in a line: Antioxidant activity assessed as DPPH free radical scavenging activity by measuring remaining DPPH at 5 uM after 15 to 60 mins relative to trolox. Type of test: functional. In outline:
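DPPH 74 μM final in H2O/MeOH (5/3), mixed vigorously with sample (0.1 mM stock in MeOH; 5 μM final) and left standing. Absorbance at 545 nm read at 15, 30 and 60 min. Wells without compound served as negative controls. At least three replicates per compound and control.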

Test [3] is described as follows: Antioxidant activity assessed as DPPH free radical scavenging activity by measuring decrease in signal intensity at 0.015 mmol measured after 30 mins in presence of 3-Omethylquercetin by 13C-NMR spectroscopy.

With `O=C(O[C@@H]1[C@@H](O)[C@H](Oc2c(-c3ccc(O)c(O)c3)oc3cc(O)cc(O)c3c2=O)O[C@H](CO)[C@H]1O)c1cc(O)c(O)c(O)c1`, in test [1], the Activity was less than 35%.

Regarding `O=C(OC[C@H]1O[C@@H](Oc2c(-c3ccc(O)c(O)c3)oc3cc(O)cc(O)c3c2=O)[C@H](O)[C@@H](O)[C@@H]1O)c1cc(O)c(O)c(O)c1`, the Activity in test [1] is less than 35%.

`COc1cc(O)cc2oc(-c3ccc(O)c(O)c3)c(O[C@@H]3O[C@H](CO)[C@H](O)[C@H](O)[C@H]3O)c(=O)c12`: the Activity in test [2] was less than 70%. Also, the result in test [1] was Active.

In the case of `COc1ccc(-c2oc3cc(O)cc(O)c3c(=O)c2O)cc1O`, the outcome in test [1] was Active.

Turning to `COC(=O)c1cc(O)c(O)c(O)c1`, the outcome in test [3] was Active.

Regarding `COc1c(-c2ccc(O)c(O)c2)oc2cc(O)cc(O)c2c1=O`, the Activity in test [2] is less than 70%. Besides, in test [1], the result was Active.

For the molecule `COc1cc(-c2oc3cc(O)cc(O)c3c(=O)c2O[C@@H]2O[C@H](CO)[C@H](O)[C@H](O)[C@H]2O)ccc1O`, the outcome in test [1] was Active.

With `O=c1c(O[C@@H]2O[C@H](CO)[C@H](O)[C@H](O)[C@H]2O)c(-c2ccc(O)c(O)c2)oc2cc(O)cc(O)c12`, the Activity in test [2] was less than 70%. The outcome in test [1] was Active.

In the case of `O=C(O[C@H]1[C@H](O)[C@@H](O)[C@H](Oc2c(-c3ccc(O)c(O)c3)oc3cc(O)cc(O)c3c2=O)O[C@@H]1CO)c1cc(O)c(O)c(O)c1`, in test [1], the Activity was less than 35%.

`O=C(O[C@H]1[C@H](Oc2c(-c3ccc(O)c(O)c3)oc3cc(O)cc(O)c3c2=O)O[C@H](CO)[C@@H](O)[C@@H]1OC(=O)c1cc(O)c(O)c(O)c1)c1cc(O)c(O)c(O)c1`: the Activity in test [1] was less than 35%.

As to `O=c1c(O)c(-c2ccc(O)c(O)c2)oc2cc(O)cc(O)c12`, the Activity in test [2] was less than 70%. The result in test [1] was Active.

As to `COc1cc(O)cc2oc(-c3ccc(O)c(O)c3)c(O)c(=O)c12`, the Activity in test [2] is less than 70%. The result in test [1] was Active.

Turning to `COc1cc(-c2oc3cc(O)cc(O)c3c(=O)c2O[C@@H]2O[C@H](CO)[C@@H](O)[C@H](O)[C@H]2O)ccc1O`, the outcome in test [1] was Active.

`O=C(O[C@H]1[C@H](Oc2c(-c3ccc(O)c(O)c3)oc3cc(O)cc(O)c3c2=O)O[C@H](CO)[C@@H](O)[C@@H]1O)c1cc(O)c(O)c(O)c1`: the Activity in test [1] was less than 35%.

Regarding `O=c1c(O[C@@H]2O[C@H](CO)[C@@H](O)[C@H](O)[C@H]2O)c(-c2ccc(O)c(O)c2)oc2cc(O)cc(O)c12`, the Activity in test [2] is less than 70%. For the same molecule, in test [1], the result was Active.

For `COc1cc(-c2oc3cc(O)cc(O)c3c(=O)c2O)ccc1O`, in test [1], the result was Active.

Turning to `COc1cc(O)cc2oc(-c3ccc(O)c(O)c3)c(O[C@@H]3O[C@H](CO)[C@@H](O)[C@H](O)[C@H]3O)c(=O)c12`, the Activity in test [2] is less than 70%. In addition, the outcome in test [1] was Active.
